Format in all cases: functional
The subject of assay [1] is Staphylococcus aureus. In words: Antibacterial activity against Staphylococcus aureus NCIM 5021 after 24 hrs by microdilution susceptibility method. Particulars: NCIM 5021, 24 h. In outline:
(§1)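 This is a microdilution susceptibility test. Organism suspensions are inoculated into wells holding the dilution series, then incubated at 36 °C for 24 h (bacteria) or 48 h (fungi). MIC is the lowest concentration giving no turbidity, i.e. complete inhibition of visible growth.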
In general terms: Dilution methods test growth across graded concentrations, often in twofold steps.

In assay [2] the test system is Staphylococcus aureus. In words: Antibacterial activity against Staphylococcus aureus NCIM 5021 at 200 ug/disk after 24 hrs by agar disc-diffusion method. Particulars: NCIM 5021, 24 h, read-out: DIZ. The method in brief:
(§2)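 Sterile 6 mm filter-paper discs are soaked in compound solution in DMSO and placed on nutrient agar plates already inoculated with each organism. Plates are incubated at 37 °C. The diameter of the growth-inhibition zone is read after 24 h for bacteria and after 48 h for fungi.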
In general terms: In agar diffusion tests the substance spreads into inoculated agar from a disc or well.

Assay [3] has as its system Aspergillus niger. In words: Antifungal activity against Aspergillus niger NCIM 596 at 100 ug/disk after 48 hrs by agar disc-diffusion method. The conditions noted are these: NCIM 596, 48 h, read-out: DIZ. The method in brief: as §2
Assay [4] relates to Klebsiella pneumoniae. As to the kind of experiment: Antibacterial activity against Klebsiella pneumoniae NCIM 2957 at 100 ug/disk after 24 hrs by agar disc-diffusion method. Particulars: NCIM 2957, 24 h, read-out: DIZ. The method in brief: as §2
Assay [5] concerns Staphylococcus aureus. As to the kind of experiment: Antibacterial activity against Staphylococcus aureus NCIM 5021 at 100 ug/disk after 24 hrs by agar disc-diffusion method. The conditions noted are these: NCIM 5021, 24 h, read-out: DIZ. The method in brief: as §2
The subject of assay [6] is Bacillus subtilis. In words: Antibacterial activity against Bacillus subtilis NCIM 2063 at 100 ug/disk after 24 hrs by agar disc-diffusion method. The conditions noted are these: NCIM 2063, 24 h, read-out: DIZ. In outline: as §2
The subject of assay [7] is Fusarium solani. In words: Antifungal activity against Fusarium solani NCIM 1330 after 48 hrs by microdilution susceptibility method. Particulars: NCIM 1330, 48 h. The method in brief:
as §1

Assay [8] relates to Klebsiella pneumoniae. As to the kind of experiment: Antibacterial activity against Klebsiella pneumoniae NCIM 2957 at 200 ug/disk after 24 hrs by agar disc-diffusion method. The conditions noted are these: NCIM 2957, 24 h, read-out: DIZ. The method in brief:
as §2

The test system of assay [9] is Aspergillus niger. As to the kind of experiment: Antifungal activity against Aspergillus niger NCIM 596 at 200 ug/disk after 48 hrs by agar disc-diffusion method. The conditions noted are these: NCIM 596, 48 h, read-out: DIZ. The method in brief:
as §2

For assay [10], the system named is Proteus vulgaris. In words: Antibacterial activity against Proteus vulgaris NCIM 2027 at 200 ug/disk after 24 hrs by agar disc-diffusion method. Particulars: NCIM 2027, 24 h, read-out: DIZ. In outline:
as §2

For assay [11], the system named is Fusarium solani. In words: Antifungal activity against Fusarium solani NCIM 1330 at 100 ug/disk after 48 hrs by agar disc-diffusion method. Particulars: NCIM 1330, 48 h, read-out: DIZ. In outline:
as §2

Assay [12] deals with Fusarium solani. In words: Antifungal activity against Fusarium solani NCIM 1330 at 200 ug/disk after 48 hrs by agar disc-diffusion method. Particulars: NCIM 1330, 48 h, read-out: DIZ. In outline: as §2
In assay [13] the test system is Bacillus subtilis. In words: Antibacterial activity against Bacillus subtilis NCIM 2063 after 24 hrs by microdilution susceptibility method. The conditions noted are these: NCIM 2063, 24 h. The method in brief: as §1
Assay [14] has as its system Curvularia lunata. As to the kind of experiment: Antifungal activity against Curvularia lunata NCIM 716 at 200 ug/disk after 48 hrs by agar disc-diffusion method. The conditions noted are these: NCIM 716, 48 h, read-out: DIZ. The method in brief:
as §2

For assay [15], the system named is Curvularia lunata. As to the kind of experiment: Antifungal activity against Curvularia lunata NCIM 716 after 48 hrs by microdilution susceptibility method. Particulars: NCIM 716, 48 h. The method in brief: as §1
Assay [16] relates to Proteus vulgaris. As to the kind of experiment: Antibacterial activity against Proteus vulgaris NCIM 2027 at 100 ug/disk after 24 hrs by agar disc-diffusion method. The conditions noted are these: NCIM 2027, 24 h, read-out: DIZ. In outline: as §2
Assay [17] relates to Curvularia lunata. In words: Antifungal activity against Curvularia lunata NCIM 716 at 100 ug/disk after 48 hrs by agar disc-diffusion method. Particulars: NCIM 716, 48 h, read-out: DIZ. In outline:
as §2

The test system of assay [18] is Bacillus subtilis. In words: Antibacterial activity against Bacillus subtilis NCIM 2063 at 200 ug/disk after 24 hrs by agar disc-diffusion method. The conditions noted are these: NCIM 2063, 24 h, read-out: DIZ. The method in brief:
as §2

Converted amounts (≈) assume the structure as drawn.

A word on the MIC: it is the lowest concentration that inhibits growth of the organism.

Consider `Nn1c(CS(=O)(=O)c2ccccc2)nnc1-c1ccccc1Cl`, for which the MIC was determined as 400 µg/mL (≈ 1150 µM) in the assay on Staphylococcus aureus [1], 400 µg/mL (≈ 1150 µM) in the assay with Fusarium solani [7], 200 µg/mL (≈ 573 µM) against Bacillus subtilis [13] and 200 µg/mL (≈ 573 µM) in the assay on Curvularia lunata [15]. Also, the zone of inhibition at 200 µg/disc turned out to be 20 mm in the assay with Staphylococcus aureus [2]; 20 mm with Klebsiella pneumoniae [8]; 21 mm in the assay with Aspergillus niger [9]; 18 mm in the assay on Proteus vulgaris [10]; 25 mm in the assay with Fusarium solani [12]; 25 mm with Curvularia lunata [14]. For the same molecule, in the assay on Bacillus subtilis [18], the zone of inhibition at 200 µg/disc was 22 mm. In addition, the zone of inhibition at 100 µg/disc is 18 mm in the assay with Aspergillus niger [3]; 17 mm in the assay on Klebsiella pneumoniae [4]; 17 mm with Staphylococcus aureus [5]; 19 mm in the assay with Bacillus subtilis [6]; 23 mm with Fusarium solani [11]; 16 mm in the assay with Proteus vulgaris [16]. For the same molecule, the zone of inhibition at 100 µg/disc with Curvularia lunata [17] is 22 mm.
Take `O=S(=O)(Cc1ccccc1)Cc1nnc(-c2ccccc2Cl)o1`: the MIC in the assay with Staphylococcus aureus [1], in the assay with Fusarium solani [7] and in the assay on Curvularia lunata [15] was 400 µg/mL (≈ 1150 µM) throughout. Further, the zone of inhibition at 200 µg/disc in the assay with Staphylococcus aureus [2] was 20 mm; with Klebsiella pneumoniae [8] it was 16 mm; in the assay with Aspergillus niger [9] it was 21 mm; in the assay with Proteus vulgaris [10] it was 17 mm; in the assay with Fusarium solani [12], 19 mm; with Curvularia lunata [14], 23 mm. Moreover, the zone of inhibition at 200 µg/disc with Bacillus subtilis [18] is 18 mm. Also, the zone of inhibition at 100 µg/disc is 18 mm in the assay on Aspergillus niger [3]; 14 mm in the assay on Klebsiella pneumoniae [4]; 17 mm in the assay with Staphylococcus aureus [5]; 15 mm with Bacillus subtilis [6]; 17 mm with Fusarium solani [11]; 15 mm in the assay on Proteus vulgaris [16]. In addition, in the assay with Curvularia lunata [17], the zone of inhibition at 100 µg/disc is 18 mm.
On to `O=S(=O)(Cc1nnc(-c2ccccc2)o1)c1ccc(Cl)cc1`, for which the zone of inhibition at 200 µg/disc in the assay on Staphylococcus aureus [2] is 18 mm; with Klebsiella pneumoniae [8], 16 mm; in the assay with Aspergillus niger [9], 19 mm; in the assay on Proteus vulgaris [10] it was 15 mm; in the assay with Fusarium solani [12], 20 mm; in the assay on Curvularia lunata [14] it was 17 mm. For the same molecule, in the assay with Bacillus subtilis [18], the zone of inhibition at 200 µg/disc worked out at 17 mm. The zone of inhibition at 100 µg/disc in the assay with Aspergillus niger [3] amounted to 16 mm; with Klebsiella pneumoniae [4] it was 14 mm; in the assay with Staphylococcus aureus [5], 15 mm; with Bacillus subtilis [6], 15 mm; in the assay with Fusarium solani [11], 16 mm; with Proteus vulgaris [16] it was 12 mm. Also, the zone of inhibition at 100 µg/disc with Curvularia lunata [17] was 15 mm. Further, the lowest concentration to inhibit growth in the assay with Fusarium solani [7] (MIC) was 400 µg/mL (≈ 1190 µM).
Regarding `O=S(=O)(Cc1nnc(-c2ccccc2)o1)c1ccccc1`, the zone of inhibition at 200 µg/disc stood at 15 mm in the assay with Staphylococcus aureus [2]; 18 mm with Klebsiella pneumoniae [8]; 17 mm in the assay with Aspergillus niger [9]; 17 mm with Proteus vulgaris [10]; 18 mm in the assay with Fusarium solani [12]; 19 mm in the assay on Curvularia lunata [14]. In the assay with Bacillus subtilis [18], the zone of inhibition at 200 µg/disc was determined as 13 mm. Also, the zone of inhibition at 100 µg/disc in the assay on Aspergillus niger [3] turned out to be 14 mm; in the assay on Klebsiella pneumoniae [4] it was 16 mm; with Staphylococcus aureus [5], 12 mm; with Bacillus subtilis [6], 11 mm; in the assay on Fusarium solani [11], 15 mm; with Proteus vulgaris [16], 14 mm. In addition, the zone of inhibition at 100 µg/disc in the assay on Curvularia lunata [17] is 15 mm.
As to `O=S(=O)(Cc1nnc(-c2ccccc2Cl)o1)c1ccc(Cl)cc1`, the MIC against Staphylococcus aureus [1], in the assay with Fusarium solani [7], in the assay on Bacillus subtilis [13] and against Curvularia lunata [15] was 400 µg/mL (≈ 1080 µM) each time. Besides, the zone of inhibition at 200 µg/disc in the assay with Staphylococcus aureus [2] was found to be 18 mm; in the assay with Klebsiella pneumoniae [8] it was 17 mm; with Aspergillus niger [9] it was 16 mm; with Proteus vulgaris [10], 19 mm; in the assay with Fusarium solani [12] it was 19 mm; in the assay with Curvularia lunata [14], 19 mm. In addition, in the assay on Bacillus subtilis [18], the zone of inhibition at 200 µg/disc amounted to 17 mm. The zone of inhibition at 100 µg/disc with Aspergillus niger [3] was found to be 15 mm; in the assay with Klebsiella pneumoniae [4] it was 14 mm; in the assay on Staphylococcus aureus [5], 15 mm; in the assay with Bacillus subtilis [6], 16 mm; with Fusarium solani [11] it was 16 mm; in the assay on Proteus vulgaris [16], 16 mm. Besides, the zone of inhibition at 100 µg/disc with Curvularia lunata [17] was determined as 17 mm.
Regarding `O=S(=O)(Cc1nnc(-c2ccccc2Cl)o1)c1ccccc1`, the zone of inhibition at 200 µg/disc in the assay with Staphylococcus aureus [2] amounted to 16 mm; with Klebsiella pneumoniae [8] it was 15 mm; with Aspergillus niger [9], 17 mm; in the assay with Proteus vulgaris [10], 17 mm; in the assay on Fusarium solani [12] it was 20 mm; with Curvularia lunata [14] it was 22 mm. Further, the zone of inhibition at 200 µg/disc with Bacillus subtilis [18] amounted to 17 mm. The zone of inhibition at 100 µg/disc with Aspergillus niger [3] was 15 mm; with Klebsiella pneumoniae [4], 12 mm; in the assay with Staphylococcus aureus [5] it was 14 mm; in the assay on Bacillus subtilis [6] it was 16 mm; in the assay with Fusarium solani [11], 16 mm; in the assay on Proteus vulgaris [16], 14 mm. Besides, the zone of inhibition at 100 µg/disc with Curvularia lunata [17] turned out to be 18 mm.
As to `O=S(=O)(Cc1ccccc1)Cc1nnc(-c2ccccc2)o1`, the MIC in the assay with Staphylococcus aureus [1] and against Fusarium solani [7] was 400 µg/mL (≈ 1270 µM) each time. For the same molecule, the zone of inhibition at 200 µg/disc was 18 mm in the assay with Staphylococcus aureus [2]; 18 mm with Klebsiella pneumoniae [8]; 17 mm with Aspergillus niger [9]; 15 mm with Proteus vulgaris [10]; 20 mm with Fusarium solani [12]; 22 mm in the assay on Curvularia lunata [14]. Moreover, the zone of inhibition at 200 µg/disc with Bacillus subtilis [18] came to 17 mm. The zone of inhibition at 100 µg/disc in the assay with Aspergillus niger [3] is 16 mm; in the assay with Klebsiella pneumoniae [4], 15 mm; with Staphylococcus aureus [5] it was 16 mm; with Bacillus subtilis [6] it was 14 mm; in the assay on Fusarium solani [11], 17 mm; with Proteus vulgaris [16], 12 mm. In the assay with Curvularia lunata [17], the zone of inhibition at 100 µg/disc was found to be 18 mm.
With `O=S(=O)(Cc1ccc(Cl)cc1)Cc1nnc(-c2ccccc2)o1`, the MIC against Staphylococcus aureus [1], against Fusarium solani [7] and with Curvularia lunata [15] was 400 µg/mL (≈ 1150 µM) in each case. Moreover, the zone of inhibition at 200 µg/disc worked out at 20 mm with Staphylococcus aureus [2]; 18 mm with Klebsiella pneumoniae [8]; 21 mm in the assay with Aspergillus niger [9]; 17 mm in the assay with Proteus vulgaris [10]; 19 mm in the assay with Fusarium solani [12]; 22 mm in the assay with Curvularia lunata [14]. The zone of inhibition at 200 µg/disc in the assay with Bacillus subtilis [18] was determined as 19 mm. The zone of inhibition at 100 µg/disc in the assay with Aspergillus niger [3] turned out to be 17 mm; with Klebsiella pneumoniae [4] it was 16 mm; in the assay with Staphylococcus aureus [5], 18 mm; in the assay on Bacillus subtilis [6], 18 mm; with Fusarium solani [11], 16 mm; in the assay on Proteus vulgaris [16], 15 mm. For the same molecule, in the assay on Curvularia lunata [17], the zone of inhibition at 100 µg/disc was found to be 19 mm.

Values taken from ChEMBL document CHEMBL1137737, “Synthesis, antimicrobial and cytotoxic activities of 1,3,4-oxadiazoles, 1,3,4-thiadiazoles and 1,2,4-triazoles” (Eur J Med Chem, 2009).
